The source of these data is ChEMBL document CHEMBL1137651 (Antimicrob Agents Chemother, 2007).

Type in all cases: functional
For experiment [1], the system named is Mycobacterium tuberculosis. Kind of experiment: Antimycobacterial activity against drug-resistant Mycobacterium tuberculosis H37Rv ATCC 2517-infected hollow fiber system based in vitro pharmacokinetic-pharmacodynamic tuberculosis model assessed as sigmoidicity constant for drug effect on microbial growth.
In experiment [2] the test system is Mycobacterium tuberculosis. Kind of experiment: Antimycobacterial activity against drug-resistant Mycobacterium tuberculosis H37Rv ATCC 2517-infected hollow fiber system based in vitro pharmacokinetic-pharmacodynamic tuberculosis model assessed as rate constant for maximal bacterial kill.
The subject of experiment [3] is Mycobacterium tuberculosis. The experiment is described as follows: Antimycobacterial activity against drug-resistant Mycobacterium tuberculosis H37Rv ATCC 2517-infected hollow fiber system based in vitro pharmacokinetic-pharmacodynamic tuberculosis model assessed as rate constant for maximal bacterial growth.
Experiment [4] has as its system Mycobacterium tuberculosis. Kind of experiment: Antimycobacterial activity against drug-resistant Mycobacterium tuberculosis H37Rv ATCC 2517-infected hollow fiber system based in vitro pharmacokinetic-pharmacodynamic tuberculosis model assessed as concentration needed to achieve 50% effect on maximal growth rate.
Experiment [5] concerns Mycobacterium tuberculosis. Kind of experiment: Antimycobacterial activity against drug-resistant Mycobacterium tuberculosis H37Rv ATCC 2517-infected hollow fiber system based in vitro pharmacokinetic-pharmacodynamic tuberculosis model assessed as sigmoidicity constant for microbial killing.
Experiment [6] has as its system Mycobacterium tuberculosis. Kind of experiment: Antimycobacterial activity against drug-resistant Mycobacterium tuberculosis H37Rv ATCC 2517-infected hollow fiber system based in vitro pharmacokinetic-pharmacodynamic tuberculosis model assessed as concentration needed to achieve 50% maximal killing rate. The procedure, abridged: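 Hollow-fibre system at 37°C under 5% CO2, preconditioned with drug for 3 days. Log-phase bacilli (10 ml of 10^6 CFU/ml) went into the peripheral compartment. […] Drug levels were checked centrally. Peripheral samples were taken daily for 7 days, washed twice in saline and plated on 7H10 agar for CFU.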

As for `CO[C@H]1/C=C/O[C@@]2(C)Oc3c(C)c(O)c4c(O)c(c(/C=N/N5CCN(C)CC5)c(O)c4c3C2=O)NC(=O)/C(C)=C\C=C\[C@H](C)[C@H](O)[C@@H](C)[C@@H](O)[C@@H](C)[C@H](OC(C)=O)[C@@H]1C` [RIFAMPIN], the Hg in experiment [1] is on record as 4.542. Besides, the Kkmax in experiment [2] turned out to be 29.379 ×10⁻³ log10CFU/ml/hr. The Kgmax in experiment [3] is 6.195 ×10⁻³ log10CFU/ml/hr. Moreover, the C50g in experiment [4] is reported as 2.019 mg/L. In addition, the Hk in experiment [5] was found to be 45.326. For the same compound, the C50k in experiment [6] is 22.405 mg/L.
